RORA act = activators of orphan receptor RORA, primary screen, cell-based, luminescence. Nuclear receptor ROR-alpha (Homo sapiens), P35398. CHO-K1 Gal4-RORA LBD luciferase reporter; percent increase over mock-subtracted basal signal. activation, % at 10 µM. 1.5% of 65,000 active;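 active = activation above the mean of all tested compounds plus 3 SD, cut at about 49% in these data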;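 also: 0% = DMSO-treated RORA cells and 100% = added signal equal to DMSO minus mock-transfected cells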
SF-1 act = activators of human SF-1, primary screen, cell-based, CHO-K1, Gal4-SF-1 LBD, luciferase luminescence | Steroidogenic factor 1 (Homo sapiens), Q13285 | CHO-K1 Gal4-SF-1 LBD luciferase reporter; % increase over DMSO SF-1-specific signal | activation, % at 10 µM | 1.9% of 65,000 active;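 active = activation above the mean activation of all tested compounds plus 3 SD, cut at about 50% in these data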
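Assay system: CHO-K1 cells co-transfected with Gal4 DBD–human SF-1 LBD, 5xGal4 luciferase reporter; doses: 10 µM only; incubation: 20 h compound exposure at 37 °C after 1 h cell settling; signal: luciferase light emission; evaluation: percent activation versus DMSO; repeats: one test per compound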
CD11b adhes inh = inhibitors of CD11b/CD18 adhesion to fibrinogen, primary screen, K562 cells, luminescence. Integrin beta-2 (Homo sapiens) + Integrin alpha-M (Homo sapiens), P05107+P11215. ATPlite luminescence; Mn2+ added to activate the integrin. inhibition, % at 10 µM. 0.54% of 93,000 active;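 active = primary inhibition of 50% or more at 10 µM, then 40% or more on retest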
Target sequence (P05107 whole entry, looked up, other chains not shown): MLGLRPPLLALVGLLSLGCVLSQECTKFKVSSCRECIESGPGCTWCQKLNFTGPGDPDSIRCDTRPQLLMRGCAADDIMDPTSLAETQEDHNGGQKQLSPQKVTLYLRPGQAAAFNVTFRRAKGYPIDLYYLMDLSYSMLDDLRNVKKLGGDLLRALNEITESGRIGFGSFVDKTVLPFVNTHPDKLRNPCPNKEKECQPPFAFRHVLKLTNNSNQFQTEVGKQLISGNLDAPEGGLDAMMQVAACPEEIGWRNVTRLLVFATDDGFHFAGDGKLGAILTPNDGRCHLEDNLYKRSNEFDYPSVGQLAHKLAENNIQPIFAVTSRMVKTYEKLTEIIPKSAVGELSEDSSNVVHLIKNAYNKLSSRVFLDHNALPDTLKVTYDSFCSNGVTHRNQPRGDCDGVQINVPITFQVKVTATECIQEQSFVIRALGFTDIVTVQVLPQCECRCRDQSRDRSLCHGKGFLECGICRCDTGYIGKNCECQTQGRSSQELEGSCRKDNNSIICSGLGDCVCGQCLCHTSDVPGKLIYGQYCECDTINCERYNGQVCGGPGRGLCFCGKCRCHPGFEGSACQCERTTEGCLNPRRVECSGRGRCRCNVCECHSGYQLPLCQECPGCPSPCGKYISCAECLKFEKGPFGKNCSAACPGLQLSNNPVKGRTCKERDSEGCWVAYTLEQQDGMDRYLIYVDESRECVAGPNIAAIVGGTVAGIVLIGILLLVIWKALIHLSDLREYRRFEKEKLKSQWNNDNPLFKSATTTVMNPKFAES
MT1-MMP txn act = MT1-MMP promoter reporter activation – cell-based, luciferase luminescence, primary screen; HT1080 MT1-MMP promoter luciferase reporter, overnight; hits give high values; activation factor at 10 µM; 0.16% of 86,000 active; AID 750, 2007;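 active = activation factor of at least 2 for MT1-MMP transcription at 10 µM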
CD11b adhes enh = enhancers of CD11b/CD18 adhesion to fibrinogen, primary screen, K562 cells, luminescence; ATPlite luminescence; activation, % at 10 µM; 0.07% of 93,000 active; AID 1499, 2009;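 active = 10 µM primary screen giving 50% or more activity, confirmed by 40% or more on retest at that dose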
Calb biofilm kill = clotrimazole potentiators killing Candida biofilms, primary screen, with clotrimazole, Alamar Blue; inhibition, % at 6 µM; C. albicans biofilm + clotrimazole; 0.14% of 85,000 active;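 active = inhibition above 20%; inactive = inhibition below 20%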;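 also: preformed 24 hr biofilms exposed to compound for 48 hr; 0% = biofilm without compound and 100% = blank killed by clotrimazole plus chlorhexidine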
* marks the source's active call; other numbers are inactive results; / = not tested or not shown. The list is not random: actives were taken first. Their share in the collection is about 2.2%.

SMILES	RORA act	SF-1 act	CD11b adhes inh	MT1-MMP txn act	CD11b adhes enh	Calb biofilm kill
CCC/C=C(\CCC)C(NC(=O)CCc1ccccc1)c1ccc(C(F)(F)F)cc1 (stereo not given)	/	/	/	1.2	/	/
C/C(Nc1ccc(Cl)cc1)=C(/C#N)C(N)=O	/	/	-50	1.1	-1	50*
COc1ccc(NC(=O)CCCN2C(=O)/C(=C\c3ccco3)SC2=S)cc1	/	/	2	/	9	/
Cc1ccc(OCc2nc(C#N)c(NCc3ccco3)o2)cc1	20	-8	7	1.2	1	5
CCCCN1CCc2c([nH]c3ccc(C)cc23)C1=O	51*	51*	-2	0.9	4	-5
COc1ccc(S(=O)(=O)N=C2C=C(C)C(=O)C(C)=C2)cc1	/	/	89*	/	10	/
CCN(Cc1ccccc1)C(c1cc2ccc(C)cc2[nH]c1=O)c1nnnn1CCOC (stereo not given)	/	/	-6	1.2	-2	1
COC(=O)c1ccc(C(NC(=O)OCc2ccccc2)/C(F)=C/[C@@H](C)C(=O)NCc2nn(-c3ccccc3)nc2C)cc1 (stereo not given in full)	/	/	/	1.5	/	/
CCCc1noc(-c2ccc(-c3ccccc3)cc2)n1	57*	55*	12	1	-2	/
NC(=O)c1cc(Cc2ccccc2)sc1NC(=O)c1ccco1	80*	140*	/	1.5	/	1
CCOC(=O)c1c(NC(=S)NC(=O)c2cnn(CC)c2)sc2c1CCC(C)C2 (stereo not given)	/	/	5	/	157*	/
Cc1cc(C2=NNC(=NC3CC3)SC2)c(C)n1Cc1ccco1	/	/	75*	/	19	/
CCCc1cc2c(n1Cc1cc(F)cc(F)c1)C(C)C1CN(C(=O)c3ccccc3)C(C)(C(=O)OC)C21 (stereo not given)	/	/	/	1.1	/	/
CCCc1cc(C(=O)NCc2ccccc2)no1	30	22	-6	1.3	-2	5
O=C(CCN1C(=O)C2C3CC(C(Br)C3Br)C2C1=O)OCC(=O)c1ccccc1 (stereo not given)	/	/	-19	/	0	/
O=C(CSc1nnc(-c2ccccc2Cl)o1)N1CCCCC1	65*	20	14	1.7	-2	-9
O=C(Nc1ccc2c(c1)OCO2)c1cnc2n(c1=O)CCS2	36	62*	/	1.3	/	2
O=C(CSc1cn(CCNC(=O)c2cccs2)c2ccccc12)NC1CCCCC1	/	/	10	/	4	6
COc1ccc(N=CC2=C(O)CCCC2=O)cc1	15	52*	4	1.7	-2	/
CS(=O)(=O)c1ccc2nc(NC(=O)CCC(=O)c3cccs3)sc2c1	4	-2	-12	1.3	122	1
Cc1ccc(S(=O)(=O)Nc2nc3ccccc3s2)cc1	/	/	5	1.1	-2	4
CCOc1ccc(-c2cc(C(=O)N3CCN(C)CC3)c3ccccc3n2)cc1	36	35	28	1.2	-3	2
O=C(NCc1ccc(Cl)cc1)C(=O)NCC1OCCN1C(=O)c1cccs1 (stereo not given)	/	/	-12	/	5	/
Cc1ccc2nc(NC(=O)C3CCCN(S(=O)(=O)c4cnc[nH]4)C3)sc2c1 (stereo not given)	54*	26	27	1.4	0	8
Cc1ccc(-n2c(Cc3cccn3C)nnc2SCC(=O)Nc2nnc(C)s2)cc1	-3	1	-4	1.3	-3	2
SMILES	RORA act	SF-1 act	CD11b adhes inh	MT1-MMP txn act	CD11b adhes enh	Calb biofilm kill
CCn1c2ccccc2c2cc(NC(C)=O)ccc21	/	/	-1	0.9	-3	44*
CN1CCN(c2ccc(C(=O)c3ccc(F)cc3)cc2)CC1	61*	38	0	1.1	-1	0
Cc1occc1C(=O)Nc1cc(C(C)(C)C)on1	64*	19	1	0.9	1	7
O=C(COC(=O)c1ccccc1NC(=O)C1CC1)c1ccc2c(c1)OCCO2	/	/	28	/	3	/
CCC1=C2CC[C@H]3C(=O)N(CC(=O)OC)C(=O)[C@H]3[C@H]2[C@@]2(C)C(=O)N(Cc3ccccc3)C(=O)N2C1=O	/	/	/	1.2	/	/
COc1ccc(-c2cc3nc(C)cc(NCCO)n3n2)cc1	1	8	-6	1.2	6	8
COc1cc(C2C3=C(CC(C)(C)CC3=O)OC(N)=C2[N+](=O)[O-])ccc1O (stereo not given)	/	/	-11	/	5	/
COc1ccc(C(=O)Nc2ccc3c(c2)nc2n3CCSC2)cc1	26	57*	-7	1.3	-3	2
Cc1cc(OCC(=O)N2CCCC2)ccc1Cl	18	51*	0	1.3	-2	-5
O=C(Nc1cccc(F)c1)c1ccc2c(c1)OCO2	31	62*	-26	1.1	1	9
COc1ccc(-c2cc3nc4c(c(=O)n3[nH]2)CCC4)cc1	54*	63*	-10	1.1	8	5
COc1ccc(N(CC(=O)Nc2cc(C)ccc2OC)S(=O)(=O)c2c(C)noc2C)cc1	24	54*	7	1.2	-1	5
O=C(OCC(=O)N1CCCCCC1)c1n[nH]c(=O)c2ccccc12	-12	-9	-9	1.2	0	6
CC(C)NC(=O)NC(=O)COC(=O)c1ccc(F)cc1F	/	/	-2	/	3	/
COc1ccc2c(c1)CCc1c(C(=O)NCc3cccnc3)noc1-2	46	39	6	1.2	2	7
O=C(NCCN1C(=O)C2C3C=CC(C3)C2C1=O)Nc1ccccc1 (stereo not given)	16	-3	-6	1.1	1	1
O=C(Nc1ccc(NC(=O)C2CC2)nc1)c1ccco1	20	51*	-15	1.5	-7	-6
COc1cc(NC(=O)CN(C)C2CCCCC2)c(C)cc1[N+](=O)[O-]	/	/	-5	/	-1	/
COc1cccc2c(=O)c(C(=O)NCc3cccs3)c[nH]c12	26	119*	9	1.7	6	-4
COCCCn1cnc2oc3nc4ccccc4nc3c2c1=O	50*	34	4	1.1	-1	4
COC(=O)N1C2(C=CC1(C)C(=O)NCc1ccc(N(C)C)cc1)CCCCC2 (stereo not given)	/	/	/	1	/	/
O=C(NCCc1cn2ccsc2n1)C1CCCCC1	-9	1	2	1.1	-1	5
O=C(Nc1nc2ccccc2s1)c1ccc(Cl)s1	34	98*	18	1	15	-2
O=C(Nc1ccc2c(c1)OCCO2)c1ccc(Br)o1	33	59*	/	1	/	5
O=C(O)CCCN1C(=O)/C(=C/c2ccc(-c3nc4ccccc4s3)o2)SC1=S	/	/	93*	/	41	/

High-throughput results (PubChem)
